Measurements of several laboratories.
Lines come from different studies, so protocols differ. Values after ≈ are worked out from the molar mass of the structure shown.

SMILES	target or system	test	test system	conditions	endpoint	result
Sc1ncnc2nc[nH]c12	Influenza A virus	viral replication, inhibitor, ELISA	MDCK, H1N1	24 h	IC50	11400 nM
CCN(CC)CCCC(C)Nc1ccnc2cc(Cl)ccc12 (stereo not shown)	Plasmodium knowlesi	parasite growth, SYBR Green	–	–	IC50	19.5 nM
O=C1c2ccccc2-c2c3c(cc4ccnc1c24)OCO3	HuCC-A1	cell growth or viability, MTT	–	75 h	IC50	10000 nM
CC[C@H](C)C[C@H](C)CCCCCCCCC(=O)N[C@H]1C[C@@H](O)[C@@H](NCCN)NC(=O)[C@@H]2[C@@H](O)CCN2C(=O)[C@H]([C@H](O)CCN)NC(=O)[C@H]([C@H](O)[C@@H](O)c2ccc(O)cc2)NC(=O)[C@@H]2C[C@@H](O)CN2C(=O)[C@H]([C@@H](C)O)NC1=O	Pichia kudriavzevii	microbial growth, broth dilution	ATCC14243	48 h	MIC	4 µg/mL (≈ 3.66 µM)
COC(=O)OCOc1c2n(ccc1=O)N([C@@H]1c3ccccc3SCc3c1ccc(F)c3F)[C@@H]1COCCN1C2=O	Influenza A virus	viral replication, inhibitor	MDCK, H1N1 WSN	–	EC50	0.946 nM
NC(=O)c1ncn([C@@H]2O[C@H](CO)[C@@H](O)[C@H]2O)n1	Influenza A virus	viral replication, inhibitor, ELISA	MDCK, H1N1	24 h	IC50	3440 nM
CN[C@H](CC(C)C)C(=O)N[C@H]1C(=O)N[C@@H](CC(N)=O)C(=O)N[C@H]2C(=O)N[C@H]3C(=O)N[C@H](C(=O)N[C@H](C(=O)O)c4cc(O)cc(O)c4-c4cc3ccc4O)[C@H](O)c3ccc(c(Cl)c3)Oc3cc2cc(c3O[C@@H]2O[C@H](CO)[C@@H](O)[C@H](O)[C@H]2O[C@H]2C[C@](C)(N)[C@H](O)[C@H](C)O2)Oc2ccc(cc2Cl)[C@H]1O	Enterococcus	microbial growth, broth dilution	VRE	–	MIC	> 64 µg/mL
NC(=O)c1nc(F)c[nH]c1=O	Influenza A virus	viral replication, inhibitor	H1N1 PR/8	–	EC50	1320 nM
CC1=CC(=O)c2c(O)cccc2C1=O	HuCC-A1	cell growth or viability, MTT	–	–	IC50	10800 nM
Nc1ncn([C@@H]2O[C@H](CO)[C@@H](O)[C@H]2O)c(=O)n1	Influenza A virus	viral replication, inhibitor, ELISA	MDCK, H1N1	24 h	IC50	3420 nM
N.N.[Cl][Pt][Cl]	SU-DHL-8	cell growth or viability, ATP luminescence	–	72 h	IC50	940 nM
N=C(CC(O)c1cc2c(F)cc(F)cc2c2cc(C(F)(F)F)ccc12)Nc1ccc(Br)cc1 (stereo not shown)	Plasmodium knowlesi	parasite growth, SYBR Green	–	–	IC50	3.3 nM
O=c1c2ccccc2[se]n1-c1ccccc1	Influenza A virus	viral replication	Vero, H1N1	48 h	IC50	1570 nM
